Laboratory results from ChEMBL document CHEMBL4665798, “Novel Human Urate Transporter 1 Inhibitors as Hypouricemic Drug Candidates with Favorable Druggability” (J Med Chem, 2020).

Tests used:
[1] = MRT (0 to infinity) in male Kunming mouse at 2 mg/kg, po by LC-MS/MS analysis; format: ADME, organism-based; settings: in vivo
In short: (§1)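 Male Kunming mice, ten in total, split into five groups; single oral dose in PEG 400/normal saline (70/30, v/v). Blood taken from submandibular or saphenous vein into K2EDTA tubes at 0.25, 0.5, 1, 2, 4, 8, 24, 48, 72 h. Plasma spun at about 4 °C and kept at -70 °C. Acetonitrile precipitation with dexamethasone internal standard, then LC-MS/MS against plasma standard curves.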

[2] = Acute toxicity in Kunming mouse assessed as death at 250 mg/kg, ig measured for 1 week relative to control; format: organism-based; settings: in vivo, po, 168 h, time 1 weeks
In short: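 Kunming mice of 10-12 g, 12 per group (6 male, 6 female), fasted 12 h. Single intragastric dose of a suspension in 5% CMC-Na. Deaths, behaviour (lethargy, clonic convulsion, anorexia, ruffled fur) and body weight followed for one week and compared with vehicle controls.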

[3] = Sub-acute toxicity in Kunming mouse assessed as hepatocellular condensation of liver at 50 mg/kg, po administered as single dose every other day for 14 days by H and E staining based assay; format: organism-based; settings: in vivo, 336 h, time 14 day
[4] = Sub-acute toxicity in Kunming mouse assessed as ballooning degeneration of liver at 50 mg/kg, po administered as single dose every other day for 14 days by H and E staining based assay; format: organism-based; settings: in vivo, 336 h, time 14 day
[5] = Sub-acute toxicity in female Kunming mouse assessed as increase in body weight at 50 mg/kg, po administered once every second day for 14 days; format: organism-based; settings: in vivo, 336 h, time 14 day
[6] = Acute toxicity in Kunming mouse assessed as induction of abnormal behaviors by measuring lethargy at 500 mg/kg, ig; format: organism-based; settings: in vivo, po
[7] = Sub-acute toxicity in Kunming mouse assessed as congestion in hepatic central vein at 50 mg/kg, po administered as single dose every other day for 14 days by H and E staining based assay; format: organism-based; settings: in vivo, 336 h, time 14 day
[8] = Acute toxicity in male Kunming mouse assessed as change in body weight at 500 mg/kg, ig measured for 1 week; format: organism-based; settings: in vivo, po, 168 h, time 1 weeks
[9] = Sub-acute toxicity in male Kunming mouse assessed as increase in body weight at 50 mg/kg, po administered once every second day for 14 days; format: organism-based; settings: in vivo, 336 h, time 14 day
[10] = Half-life in male Kunming mouse at 50 mg/kg, po by LC-MS/MS analysis; format: ADME, organism-based; settings: in vivo; in short: as §1
[11] = AUC (0 to infinity) in male Kunming mouse at 2 mg/kg, po by LC-MS/MS analysis; format: ADME, organism-based; set-up: time infinity, route oral, dose 2 mg/kg; settings: in vivo; in short: as §1
[12] = Tmax in male Kunming mouse at 2 mg/kg, po by LC-MS/MS analysis; format: ADME, organism-based; settings: in vivo; in short: as §1
[13] = AUC (0 to t) in male Kunming mouse at 2 mg/kg, po by LC-MS/MS analysis; format: ADME, organism-based; set-up: dose 2 mg/kg; settings: in vivo; in short: as §1
Rattus norvegicus = species: Rattus norvegicus; experiment: Hypouricemic activity in rat model of xanthine/potassium oxonate-induced acute hyperuricemia assessed as decrease in serum uric acid level relative to control; format: functional; set-up: scale not given: the % may be the effect or the level left
[14] = Cmax in male Kunming mouse at 50 mg/kg, po by LC-MS/MS analysis; format: ADME, organism-based; set-up: route oral, dose 50 mg/kg; settings: in vivo; in short: as §1
[15] = Half-life in male Kunming mouse at 2 mg/kg, po by LC-MS/MS analysis; format: ADME, organism-based; settings: in vivo; in short: as §1
[16] = MRT (0 to infinity) in male Kunming mouse at 50 mg/kg, po by LC-MS/MS analysis; format: ADME, organism-based; settings: in vivo; in short: as §1
[17] = Sub-acute toxicity in Kunming mouse assessed as edema in proximal tubule at 50 mg/kg, po administered as single dose every other day for 14 days by H and E staining based assay; format: organism-based; settings: in vivo, 336 h, time 14 day
In short: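 Kunming mice, n = 4 per sex, fasted 12 h. Dosed orally on D0, D2, D4, D6, D8, D10 and D12; controls received an equal volume of vehicle. Weighed before each dose. Killed at D14; heart, liver, spleen, lung and kidney taken for haematoxylin and eosin staining.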

[18] = Sub-acute toxicity in Kunming mouse assessed as hydropic degeneration of hepatocytes at 50 mg/kg, po administered as single dose every other day for 14 days by H and E staining based assay; format: organism-based; settings: in vivo, 336 h, time 14 day
[19] = Tmax in male Kunming mouse at 50 mg/kg, po by LC-MS/MS analysis; format: ADME, organism-based; settings: in vivo; in short: as §1
[20] = Acute toxicity in female Kunming mouse assessed as change in body weight at 500 mg/kg, ig measured for 1 week; format: organism-based; settings: in vivo, po, 168 h, time 1 weeks
[21] = Acute toxicity in Kunming mouse assessed as induction of abnormal behaviors by measuring clonic convulsion at 500 mg/kg, ig; format: organism-based; settings: in vivo, po
Mus musculus = experiment: Hypouricemic activity in Kunming mouse model of xanthine/potassium oxonate-induced acute hyperuricemia assessed as decrease in serum uric acid level at 2 mg/kg administered 3 hrs prior to xanthine/potassium oxonate and measured after 6 hrs relative to control; format: functional; set-up: scale not given: the % may be the effect or the level left; settings: time 9 hrs
In short: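 Male Kunming mice, hyperuricemia induced by intragastric xanthine plus subcutaneous potassium oxonate (0.2 mL each). […] Groups: normal vehicle, untreated model, active control, test. Serum uric acid measured. Decrease ratio = (model SUA − compound SUA)/(model SUA − vehicle SUA).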

[22] = Acute toxicity in Kunming mouse assessed as induction of abnormal behaviors by measuring anorexia at 500 mg/kg, ig; format: organism-based; settings: in vivo, po
[23] = AUC (0 to infinity) in male Kunming mouse at 50 mg/kg, po by LC-MS/MS analysis; format: ADME, organism-based; set-up: route oral, time infinity, dose 50 mg/kg; settings: in vivo; in short: as §1
[24] = AUC (0 to t) in male Kunming mouse at 50 mg/kg, po by LC-MS/MS analysis; format: ADME, organism-based; set-up: dose 50 mg/kg; settings: in vivo; in short: as §1
[25] = Cmax in male Kunming mouse at 2 mg/kg, po by LC-MS/MS analysis; format: ADME, organism-based; set-up: route oral, dose 2 mg/kg; settings: in vivo; in short: as §1
[26] = MRT (0 to infinity) in Sprague-Dawley rat at 1 mg/kg, iv by LC-MS analysis; format: ADME, organism-based; settings: in vivo
[27] = Sub-acute toxicity in Kunming mouse assessed as clonic convulsion at 50 mg/kg, po administered once every second day for 14 days; format: organism-based; settings: in vivo, 336 h, time 14 day
[28] = Sub-acute toxicity in Kunming mouse assessed as death at 50 mg/kg, po administered once every second day for 14 days; format: organism-based; settings: in vivo, 336 h, time 14 day
[29] = Sub-acute toxicity in Kunming mouse assessed as anorexia at 50 mg/kg, po administered once every second day for 14 days; format: organism-based; settings: in vivo, 336 h, time 14 day
[30] = AUC (0 to t) in Sprague-Dawley rat at 1 mg/kg, iv by LC-MS analysis; format: ADME, organism-based; set-up: dose 1 mg/kg; settings: in vivo
[31] = Sub-acute toxicity in Kunming mouse assessed as lethargy at 50 mg/kg, po administered once every second day for 14 days; format: organism-based; settings: in vivo, 336 h, time 14 day
[32] = Sub-acute toxicity in Kunming mouse assessed as appearance of ruffled fur at 50 mg/kg, po administered once every second day for 14 days; format: organism-based; settings: in vivo, 336 h, time 14 day
[33] = AUC (0 to infinity) in Sprague-Dawley rat at 20 mg/kg, po by LC-MS analysis; format: ADME, organism-based; set-up: route oral, time infinity, dose 20 mg/kg; settings: in vivo
[34] = Acute toxicity in Kunming mouse assessed as death at 500 mg/kg, ig measured for 1 week; format: organism-based; settings: in vivo, po, 168 h, time 1 weeks
[35] = Half-life in Sprague-Dawley rat at 20 mg/kg, po by LC-MS analysis; format: ADME, organism-based; settings: in vivo
[36] = target: T1, Solute carrier family 22 member 12 (Homo sapiens, UniProt Q96S37); experiment: Inhibition of human URAT1 expressed in HEK293T cells assessed as reduction in [14C]uric acid uptake preincubated for 15 mins followed by [14C]uric acid addition by liquid scintillation counting method; format: cell-based
T1 sequence (Q96S37 whole entry): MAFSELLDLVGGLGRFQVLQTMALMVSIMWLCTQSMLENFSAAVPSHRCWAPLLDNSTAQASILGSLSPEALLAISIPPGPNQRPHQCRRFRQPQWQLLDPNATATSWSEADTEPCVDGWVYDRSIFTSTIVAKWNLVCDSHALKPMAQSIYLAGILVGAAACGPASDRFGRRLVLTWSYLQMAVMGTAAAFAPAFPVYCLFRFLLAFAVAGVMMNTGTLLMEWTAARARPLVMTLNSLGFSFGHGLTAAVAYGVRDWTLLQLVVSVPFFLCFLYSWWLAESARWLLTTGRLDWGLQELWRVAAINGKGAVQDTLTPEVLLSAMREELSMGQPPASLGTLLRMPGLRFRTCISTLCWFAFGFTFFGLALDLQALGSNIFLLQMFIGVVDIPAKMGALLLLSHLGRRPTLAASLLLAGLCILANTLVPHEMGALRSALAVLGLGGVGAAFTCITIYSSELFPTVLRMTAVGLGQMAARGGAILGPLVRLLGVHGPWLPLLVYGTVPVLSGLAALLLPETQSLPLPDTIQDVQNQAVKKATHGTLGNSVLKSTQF

[37] = Tmax in Sprague-Dawley rat at 20 mg/kg, po by LC-MS analysis; format: ADME, organism-based; settings: in vivo
[38] = AUC (0 to t) in Sprague-Dawley rat at 20 mg/kg, po by LC-MS analysis; format: ADME, organism-based; set-up: dose 20 mg/kg; settings: in vivo
[39] = Cmax in Sprague-Dawley rat at 20 mg/kg, po by LC-MS analysis; format: ADME, organism-based; set-up: route oral, dose 20 mg/kg; settings: in vivo
[40] = AUC (0 to infinity) in Sprague-Dawley rat at 1 mg/kg, iv by LC-MS analysis; format: ADME, organism-based; set-up: time infinity, route intravenous, dose 1 mg/kg; settings: in vivo
[41] = Oral bioavailability in Sprague-Dawley rat at 20 mg/kg by LC-MS analysis; format: ADME, organism-based; settings: in vivo
[42] = MRT (0 to infinity) in Sprague-Dawley rat at 20 mg/kg, po by LC-MS analysis; format: ADME, organism-based; settings: in vivo
[43] = Half-life in Sprague-Dawley rat at 1 mg/kg, iv by LC-MS analysis; format: ADME, organism-based; settings: in vivo
[44] = Clearance in Sprague-Dawley rat at 1 mg/kg, iv by LC-MS analysis; format: ADME, organism-based; settings: in vivo

## O=C(O)CSc1nnc(Br)n1-c1ccc(C2CC2)c2ccccc12
[1]
  MRT inf: 5.09 h
[2]
  Activity: Toxic
[3]
  Activity: Toxic
[4]
  Activity: Toxic
[5]
  Activity: Non-Toxic
[6]
  Activity: Non-Toxic
[7]
  Activity: Toxic
[8]
  Activity: Non-Toxic
[9]
  Activity: Non-Toxic
[10]
  half-life: 7.46 h
[11]
  AUC(0-inf): 7120 ng·h/mL
[12]
  Tmax: 0.667 h
[13]
  AUC(0-t): 7080 ng·h/mL
Rattus norvegicus
  Activity: 52.99%
[14]
  Cmax: 26500 ng/mL
[15]
  half-life: 3.08 h
[16]
  MRT inf: 6.35 h
[17]
  Activity: Toxic
[18]
  Activity: Toxic
[19]
  Tmax: 1 h
[20]
  Activity: Non-Toxic
[21]
  Activity: Non-Toxic
Mus musculus
  Activity: 27.06%
[22]
  Activity: Non-Toxic
[23]
  AUC(0-inf): 145000 ng·h/mL
[24]
  AUC(0-t): 144000 ng·h/mL
[25]
  Cmax: 1500 ng/mL

## CC(Sc1nc2cnccc2n1-c1ccc(C2CC2)c2ccccc12)C(=O)O (racemic)
[26]
  MRT inf: 2.86 h
[27]
  Activity: Non-Toxic
[3]
  Activity: Non-Toxic
[28]
  Activity: Non-Toxic
[4]
  Activity: Non-Toxic
[5]
  Activity: Non-Toxic
[29]
  Activity: Non-Toxic
[30]
  AUC(0-t): 3110 ng·h/mL
[31]
  Activity: Non-Toxic
[6]
  Activity: Non-Toxic
[32]
  Activity: Non-Toxic
[7]
  Activity: Non-Toxic
[33]
  AUC(0-inf): 65100 ng·h/mL
[34]
  Activity: Non-Toxic
[8]
  Activity: Non-Toxic
[9]
  Activity: Non-Toxic
[35]
  half-life: 3.1 h
[36]
  IC50: 6.14 µM
[37]
  Tmax: 0.5 h
Rattus norvegicus
  Activity: 81.42%
[38]
  AUC(0-t): 58200 ng·h/mL
[39]
  Cmax: 21600 ng/mL
[40]
  AUC(0-inf): 3320 ng·h/mL
[41]
  bioavailability: 93.6%
[42]
  MRT inf: 4.6 h
[43]
  half-life: 2.3 h
[18]
  Activity: Non-Toxic
[44]
  clearance: 5.3 mL/min/kg
[20]
  Activity: Non-Toxic
[21]
  Activity: Non-Toxic
Mus musculus
  Activity: 89.62%
[22]
  Activity: Non-Toxic

## CC(Sc1nc2cccnc2n1-c1ccc(C2CC2)c2ccccc12)C(=O)O (stereo unspecified)
[36]
  IC50: > 30 µM
Mus musculus
  Activity: 42.06%
